Reference: ChEMBL document CHEMBL1156079, “Imidazoquines as antimalarial and antipneumocystis agents” (J Med Chem, 2009)
Values after ≈ are worked out from the molar mass of the structure shown.

Key:
Homo sapiens = species on record: Homo sapiens; test: Half life in human plasma by HPLC analysis
[1] = Solubility in water; type: physicochemical
[2] = Octanol/water partition coefficient, log P of the compound; type: physicochemical
Pneumocystis carinii [3] = test: Antipneumocystis activity against Pneumocystis carinii assessed as reduction in parasite ATP content after 24 to 72 hrs by luciferin-luciferase assay; type: functional, organism-based
Summary of the method: (§1)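 P. carinii from immunosuppressed, intratracheally inoculated Long Evans and Brown Norway rats, 10⁸ nuclei/ml in supplemented RPMI 1640 with 20% calf serum, pH 7.5–8.0, 380 mOsm. Compounds added in DMSO (final <0.2% v/v). Incubated at 35 °C, 10% CO₂, with daily medium change; sampled at 24, 48 and 72 h. ATP measured by luciferin-luciferase as % of untreated control; triplicate wells across isolation batches, three readings each.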

Pneumocystis carinii [4] = test: Antipneumocystis activity against Pneumocystis carinii assessed as reduction in parasite ATP content at < 0.2% v/v by luciferin-luciferase assay; type: functional, organism-based; details: TDE = time-dependent effect
Plasmodium berghei [5] = test: Antiplasmodial activity against liver-stage GFP expressing Plasmodium berghei sporozoites infected in human HuH7 cells assessed as inhibition of parasite schizonts development after 48 hrs by FACS analysis; type: functional, organism-based; details: for Activity: Huh-7; for IC50: Huh-7, Liver
Pneumocystis carinii [6] = test: Antipneumocystis activity against Pneumocystis carinii assessed as reduction in parasite ATP content after 24 hrs by luciferin-luciferase assay; type: functional, organism-based
Summary of the method: as §1

[7] = Chemical stability by HPLC analysis; type: physicochemical
A549 = test: Cytotoxicity against human A549 cells after 72 hrs; type: cell-based; details: A549, 72 h
Plasmodium falciparum = test: Antiplasmodial activity against chloroquine-resistant blood stage Plasmodium falciparum W2 after 48 hrs by FACS analysis; type: functional, organism-based; details: W2, 48 h
Pneumocystis carinii [8] = test: Antipneumocystis activity against Pneumocystis carinii assessed as reduction in parasite ATP content after 72 hrs by luciferin-luciferase assay; type: functional, organism-based
Summary of the method: as §1

Pneumocystis carinii [9] = test: Antipneumocystis activity against Pneumocystis carinii assessed as reduction in parasite ATP content after 48 hrs by luciferin-luciferase assay; type: functional, organism-based
Summary of the method: as §1

Plasmodium berghei [10] = test: (§2) Antiplasmodial activity against Plasmodium berghei ANKA infected in BALB/c mice (Mus musculus) assessed as parasite-transmission to Anopheles stephensi after feeding on infected mice (Mus musculus) at 10 umol/kg, intraperitoneally administered 4 days after infection measured 10 days after 2 hrs of mosquito feeding by transmission-blocking activity assay relative to control; type: functional
Summary of the method: (§3)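 Balb/C mice infected with P. berghei ANKA; after 4 days, once gametocytes were seen on Giemsa blood films, groups of six got one intraperitoneal dose (10 or 50 μmol/kg; PBS controls). At 2 h, anesthetized mice fed ca. 50 glucose-starved female An. stephensi for 2 h. Ten days later, 10 mosquitoes per cage dissected; midgut oocysts counted, giving % infected mosquitoes and mean oocysts per mosquito.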

Plasmodium berghei [11] = test: as §2, with “at 50” for “at 10”; type: functional
Summary of the method: as §3

[12] = Selectivity index, ratio of cytotoxicity against human A549 cells to IC50 for chloroquine-resistant blood-stage Plasmodium falciparum W2; type: toxicity, cell-based; details: read-out: Selectivity Index

SMILES	half-life (Homo sapiens)	solubility ([1]; water)	logP [2]	Activity (Pneumocystis carinii [3])	Activity (Pneumocystis carinii [4])	Activity (Plasmodium berghei [5])	IC50 (Plasmodium berghei [5])	IC50 (Pneumocystis carinii [6])	Stability [7]	IC50 (A549)	IC50 (Plasmodium falciparum)	IC50 (Pneumocystis carinii [8])	IC50 (Pneumocystis carinii [9])	Activity (Plasmodium berghei [10])	Activity (Plasmodium berghei [11])	solubility ([1]; buffer)	selectivity ratio [12]
COc1cc(NC(C)CCCN2C(=O)[C@@H](C)NC2(C)C)c2ncccc2c1 (stereo partly specified)	> 72 h	29.8 µg/mL (≈ 80.4 µM)	3.25														
COc1cc(NC(C)CCCN2C(=O)CN(C(=O)[C@H](N)C(C)C)C2(C)C)c2ncccc2c1 (stereo partly specified)	> 72 h	46.5 µg/mL (≈ 102 µM)	2.93	Dose-dependent effect	tde	Dose-dependent effect	17 µM	54.3 µM	Stable	5.5 µM	7.9 µM	13.6 µM	20.2 µM				
COc1cc(NC(C)CCCN2C(=O)CN(C(C)=O)C2(C)C)c2ncccc2c1 (stereo unspecified)								≥ 50 µM		> 100 µM	> 10 µM	36.7 µM	102 µM				
COc1cc(NC(C)CCCN2C(=O)CN(C(=O)[C@H](N)CCSC)C2(C)C)c2ncccc2c1 (stereo partly specified)	> 72 h	11.7 µg/mL (≈ 24 µM)	2.94	Dose-dependent effect	tde	Dose-dependent effect	31 µM	23.8 µM	Stable	7.9 µM	12.5 µM	7 µM	13.1 µM	47.1%	26.4%		
COc1cc(NC(C)CCCN2C(=O)CNC2(C)C)c2ncccc2c1 (stereo unspecified)		40.5 µg/mL (≈ 114 µM)	3.07														
COc1cc(NC(C)CCCN2C(=O)CN(C(=O)[C@@H](C)N)C2(C)C)c2ncccc2c1 (stereo partly specified)	> 72 h	120 µg/mL (≈ 281 µM)	2.49	Dose-dependent effect	tde	Dose-dependent effect	10 µM	39.6 µM	Stable	7.8 µM		8.4 µM	18.7 µM	67.9%	40.1%		
COc1cc(NC(C)CCCN2C(=O)[C@@H](C)N(C(=O)CN)C2(C)C)c2ncccc2c1 (stereo partly specified)	> 72 h	110 µg/mL (≈ 257 µM)	2.57	Dose-dependent effect	tde	Dose-dependent effect	21 µM	≥ 50 µM	Stable	> 100 µM	5.5 µM	52.2 µM	75.4 µM	62%	37.5%		
COc1cc(NC(C)CCCN)c2ncccc2c1 (stereo unspecified) [PRIMAQUINE]			2.76	Dose-dependent effect	tde			18.1 µM		> 100 µM		3.5 µM	8.5 µM	40%	2.9%	56.4 µg/mL (≈ 217 µM)	
COc1cc(NC(C)CCCN2C(=O)CN(C(=O)[C@H](N)CC(C)C)C2(C)C)c2ncccc2c1 (stereo partly specified)	> 72 h	26.6 µg/mL (≈ 56.6 µM)	3.36	Dose-dependent effect	tde	Dose-dependent effect	24 µM	31.1 µM	Stable	21.2 µM	6.3 µM	10.9 µM	17.9 µM				3.5
COc1cc(N(C(C)=O)C(C)CCCN2C(=O)CN(C(C)=O)C2(C)C)c2ncccc2c1 (stereo unspecified)								≥ 50 µM		> 100 µM	> 10 µM	≥ 50 µM	≥ 50 µM				
COc1cc(NC(C)CCCN2C(=O)CN(C(=O)[C@H](N)Cc3ccccc3)C2(C)C)c2ncccc2c1 (stereo partly specified)	> 72 h	5.4 µg/mL (≈ 10.7 µM)	3.6	Dose-dependent effect	tde	Dose-dependent effect	21 µM	24 µM	Stable	9.1 µM	9.9 µM	10.1 µM	18.5 µM	43.8%	40%		
COc1cc(NC(C)CCCN2C(=O)CN(C(=O)CN)C2(C)C)c2ncccc2c1 (stereo unspecified)	> 72 h	150 µg/mL (≈ 363 µM)	2.19	Dose-dependent effect	tde	Dose-dependent effect	22 µM	43.8 µM	Stable	> 100 µM	6.7 µM	28.1 µM	37.5 µM	42.5%	40.5%		
CC[C@H](C)[C@@H](N)C(=O)N1CC(=O)N(CCCC(C)Nc2cc(OC)cc3cccnc23)C1(C)C (stereo partly specified)	> 72 h	29.7 µg/mL (≈ 63.2 µM)	3.4	Dose-dependent effect	tde	Dose-dependent effect	13 µM	27.5 µM	Stable	14.9 µM	8.7 µM	9.8 µM	16 µM	83.3%	62.2%		
